Experimental data reported in ChEMBL document CHEMBL2086384, “Chiral cyclohexane 1,3-diones as inhibitors of mutant SOD1-dependent protein aggregation for the treatment of ALS” (ACS Med Chem Lett, 2012).
Calls of active or inactive are those of the source. The calls are words filed in the database; no cut-off is given here.

Key:
[1] = Inhibition of SOD1 G93A mutant-induced protein aggregation in MG132-treated rat PC12 cells assessed as decrease in cell death incubated for 24 hrs prior to MG132 treatment measured after 48 hrs by Calcein-AM staining method; format: cell-based; settings: PC-12
Cerebral cortex neuron [2] = test: Inhibition of SOD1 G93A mutant-induced protein aggregation in MG132-treated rat primary cortical neurons assessed as decrease in cell death up to 100 uM incubated for 24 hrs prior to MG132 treatment measured after 48 hrs by Calcein-AM staining method; format: cell-based
Mus musculus [3] = test: Increase in life span of transgenic mouse expressing human SOD1 G93A mutant at 22 mg/kg; format: functional
Cerebral cortex neuron [4] = test: Inhibition of SOD1 G93A mutant-induced protein aggregation in MG132-treated rat primary cortical neurons assessed as decrease in cell death at 3 uM incubated for 24 hrs prior to MG132 treatment measured after 48 hrs by Calcein-AM staining method; format: cell-based
[5] = Aqueous solubility of the compound in DMSO after 1 hr by spectrophotometry; format: physicochemical
Procedure, shortened: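 Aqueous solubility: DMSO stock diluted into PBS to a final 1% DMSO. The limit was taken as the highest concentration showing no precipitation.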

[6] = Half life in plasma; format: ADME, cell-free
Liver [7] = test: Half life in mouse liver microsomes at 1 uM after 1 hr in presence of NADPH; format: ADME, Microsome
Procedure, shortened: (§1)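 Human or mouse liver microsomes; test compound at 1 μM, incubated at 37 °C for 1 h with and without NADPH. Intrinsic clearance given in mL/min/kg and half-life in min.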

[8] = Intrinsic clearance in human liver microsomes at 1 uM after 1 hr in absence of NADPH; format: ADME, Microsome; settings: read-out: CLH; procedure, shortened: as §1
Liver microsomes [9] = test: Half life in human liver microsomes at 1 uM after 1 hr in absence of NADPH; format: ADME, Microsome; procedure, shortened: as §1
Liver [10] = test: Half life in mouse liver microsomes at 1 uM after 1 hr in absence of NADPH; format: ADME, Microsome; procedure, shortened: as §1
Liver microsomes [11] = test: Drug metabolism in rat liver microsomes at 10 uM after 1 hr by LC-PDA-MS/MS analysis; format: ADME, Microsome
[12] = Apparent permeability of the compound from apical to basal side of human Caco2 cells at 50 uM after 2 hrs; format: ADME, cell-based; settings: Caco-2
[13] = Apparent permeability of the compound from basal to apical side of human Caco2 cells at 50 uM after 2 hrs; format: ADME, cell-based; settings: Caco-2
Caco-2 = test: Efflux ratio of apparent permeability from basal to apical to apical to basal side of human Caco2 cells at 50 uM after 2 hrs; format: ADME, cell-based; settings: caco-2, 2 h
[14] = Drug uptake in blood at 500 mg/kg, ip at 12 hrs; format: ADME, organism-based; set-up: dose 500 mg/kg, route intraperitoneal; settings: read-out: Drug uptake
Procedure, shortened: (§2)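 Single i.p. dose of 500 mg/kg in mice. Blood and brain levels were sampled over time to find the maximum level and Tmax.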

[15] = Half life in blood at 500 mg/kg, ip; format: ADME, organism-based; set-up: dose 500 mg/kg, route intraperitoneal
Procedure, shortened: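 Compound given i.p. at 500 mg/kg. Concentrations were measured in blood, with brain levels sampled in the same study. The half-life was taken from the blood time course.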

[16] = Drug uptake in brain at 500 mg/kg, ip; format: ADME, organism-based; set-up: dose 500 mg/kg, route intraperitoneal; settings: in vivo, read-out: Drug uptake; procedure, shortened: as §2
[17] = Tmax in brain at 500 mg/kg, ip; format: ADME, organism-based; set-up: dose 500 mg/kg, route intraperitoneal
Procedure, shortened: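 Compound given as a single intraperitoneal dose of 500 mg/kg. Levels were followed over time in both blood and brain. Tmax is the time at which the brain concentration peaked.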

[18] = Toxicity in mouse administered BID; format: organism-based; settings: in vivo
Procedure, shortened: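 Tolerable dose range found in wild-type mice by escalating the dose given b.i.d.; maximum tolerated dose taken as the read-out.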

Mus musculus [19] = test: Increase in life span of transgenic mouse expressing human SOD1 G93A mutant at 20 mg/kg administered QD until death relative to untreated-control; format: functional
Procedure, shortened: (§3)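 Transgenic mice expressing human G93A mutant SOD1, cohorts matched for age (±3 days) and "f" generation, drawn from multiple litters. Dosed 10, 20 or 30 mg/kg once daily from 6 weeks of age until end of life; untreated G93A mice served as controls. Survival read out by Kaplan-Meier plot and reported as mean ± value in days, with p values.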

Mus musculus [20] = test: Increase in life span of transgenic mouse expressing human SOD1 G93A mutant assessed as survival at 10 mg/kg administered QD until death (reference value: 125.7+/-4.3 days); format: functional; procedure, shortened: as §3
Mus musculus [21] = test: Increase in life span of transgenic mouse expressing human SOD1 G93A mutant assessed as survival at 30 mg/kg administered QD until death (reference value: 125.7+/-4.3 days); format: functional; procedure, shortened: as §3
Liver microsomes [22] = test: Half life in human liver microsomes at 1 uM after 1 hr in presence of NADPH; format: ADME, Microsome; procedure, shortened: as §1
Cerebral cortex neuron [23] = test: Inhibition of SOD1 G93A mutant-induced protein aggregation in MG132-treated rat primary cortical neurons assessed as decrease in cell death at 10 uM incubated for 24 hrs prior to MG132 treatment measured after 48 hrs by Calcein-AM staining method; format: cell-based

O=C1CC(=O)CC(c2cc(C(F)(F)F)cc(C(F)(F)F)c2)C1
EC50 [1]: 700 nM
inhibition (Cerebral cortex neuron [2]): inactive

O=C1CC(=O)CC(C2CC2c2cc(C(F)(F)F)cc(C(F)(F)F)c2)C1 (racemic)
EC50 [1]: 1000 nM
inhibition (Cerebral cortex neuron [2]): Active

Nc1nc2ccc(OC(F)(F)F)cc2s1 [RILUZOLE]
survival at 22 mg/kg (Mus musculus [3]): 10%

C[C@H](Oc1cc(C(F)(F)F)cc(C(F)(F)F)c1)C1CC(=O)CC(=O)C1
EC50 [1]: 300 nM
inhibition (Cerebral cortex neuron [2]): Active
inhibition (Cerebral cortex neuron [4]): > 90%
solubility [5]: >= 100 uM
t1/2 [6]: > 1 h
t1/2 (Liver [7]): 0.867 h
CLint scaled at 1 µM [8]: 10 mL/min/kg
t1/2 (Liver microsomes [9]): > 3 h
t1/2 (Liver [10]): 0.867 h
Drug metabolism (Liver microsomes [11]): Active
Papp A→B at 2 h, 50 µM [12]: 24.1 ×10⁻⁶ cm/s
Papp B→A at 2 h, 50 µM [13]: 1.5 ×10⁻⁶ cm/s
Ratio (Caco-2): 0.1
concentration at 12 h [14]: 245 µM
half-life [15]: 12 h
concentration [16]: 8.3 µM
Tmax [17]: 12 h
MTD [18]: 1280 mg/kg
survival at 20 mg/kg (Mus musculus [19]): 13%
Survival (Mus musculus [20]): 139.2 days
Survival (Mus musculus [21]): 127.9 days

CC(Oc1cc(C(F)(F)F)cc(C(F)(F)F)c1)C1CC(=O)CC(=O)C1 (racemic)
EC50 [1]: 700 nM
inhibition (Cerebral cortex neuron [2]): Active

O=C1CC(=O)CC([C@@H]2C[C@H]2c2cc(C(F)(F)F)cc(C(F)(F)F)c2)C1
EC50 [1]: 800 nM
inhibition (Cerebral cortex neuron [2]): Active
solubility [5]: >= 100 uM
t1/2 [6]: 1.18 h
t1/2 (Liver microsomes [22]): 0.817 h
t1/2 (Liver [7]): 0.467 h
CLint scaled at 1 µM [8]: 12 mL/min/kg
t1/2 (Liver microsomes [9]): > 3 h
t1/2 (Liver [10]): 0.617 h
Papp A→B at 2 h, 50 µM [12]: 21.7 ×10⁻⁶ cm/s
Papp B→A at 2 h, 50 µM [13]: 1.1 ×10⁻⁶ cm/s
Ratio (Caco-2): 0.1

C[C@@H](Oc1cc(C(F)(F)F)cc(C(F)(F)F)c1)C1CC(=O)CC(=O)C1
EC50 [1]: 1300 nM
inhibition (Cerebral cortex neuron [2]): Active

O=c1cc(COc2cc(Cl)cc(Cl)c2)[nH][nH]1
inhibition (Cerebral cortex neuron [23]): Active

O=C1CC(=O)CC([C@H]2C[C@@H]2c2cc(C(F)(F)F)cc(C(F)(F)F)c2)C1
EC50 [1]: 1390 nM
inhibition (Cerebral cortex neuron [2]): Active
